Experiments:
[1] = melting temperature; fluorescence melt of hairpins on a sequencing array, two-state fit, raised by 9.35 °C to match UV melts; conditions: sodium 0.088 M
Method in brief: (§1)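 Hairpins were imaged by Cy3 fluorescence on a sequenced MiSeq flow cell with annealed Cy3 and quencher oligos, in 50 mM Na-HEPES pH 8.0, 25 mM NaCl, in 2.5 °C steps up to 60 °C. Bootstrapped two-state fits of normalised signals gave melting temperature and folding enthalpy. Four replicates were combined by inverse variance, and fitted temperatures were raised by 9.35 °C to match UV melts.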

[2] = folding enthalpy; higher = less favourable; fluorescence melt of hairpins on a sequencing array, two-state fit; conditions: sodium 0.088 M
Method in brief: as §1

Sequence	Tm [1]	folding enthalpy [2]
GGGGAGGAAACTCCCC ((((((....))))))	66.3 °C	-36.9 kcal/mol
GCTCTACCGAAAGGTAGC (((..(((....))))))	31.3 °C	-9.29 kcal/mol
GATCTAGCCGTAGATC ((((((....))))))	44.5 °C	-31.2 kcal/mol
GTCGGGGGAAACCCTGGC (.(.(((....))).).)	43.9 °C	-21.8 kcal/mol
GCCACTGGAAACAGCAGC ((..(((....)))..))	25.5 °C	-11.8 kcal/mol
GACCGGCGAAAGCCGTC (((.(((....))))))	49.1 °C	-8.28 kcal/mol
GTTCTGGAAACAGAAC ((((((....))))))	53.4 °C	-37.2 kcal/mol
GGTTTGCCGAAAGGCACC (((..(((....))))))	30.7 °C	-8.06 kcal/mol
GTCGCCGAAAGGCATGAC ((((((....)))..)))	40.7 °C	-13.2 kcal/mol
GCAACCGGAAACGGTCGC ((.((((....)))).))	52.8 °C	-29.8 kcal/mol
GATCACGGTGGTGATC ((((((....))))))	58.3 °C	-37.2 kcal/mol
GATCAATATTTTGATC ((((((....))))))	45.6 °C	-35.6 kcal/mol
GCCGTCGAAAGACAGGGC ((((((....)))..)))	54.4 °C	-38.8 kcal/mol
GATCTACACTTAGATC ((((((....))))))	43.4 °C	-44.7 kcal/mol
GATCGCCAGTGCGATC ((((((....))))))	64.4 °C	-34.9 kcal/mol
GGGTTGCGAAAGCACCCC (((.(((....))).)))	62.9 °C	-19.4 kcal/mol
GTTAGCCGAAAGGCAAAC (((.(((....))).)))	48.6 °C	-18.1 kcal/mol
GCTCCAGAAATGGAGC ((((((....))))))	65.8 °C	-32 kcal/mol
GCGGAATTCCGC ((((....))))	56.3 °C	-36.5 kcal/mol
GAGAGCGAAAGCTTGCTC ((((((....)))..)))	35.5 °C	-10.4 kcal/mol
GTTGCCGGAAACGGTGAC ((..(((....)))..))	47.8 °C	-22.8 kcal/mol
GTAAGCGAAAGCTTAC ((((((....))))))	67.2 °C	-27.9 kcal/mol
GAGCCCGGAAACAGGCTC (((((.(....).)))))	51.5 °C	-39.4 kcal/mol

Sequence	Tm [1]	folding enthalpy [2]
GCAGGCCGAAAGGCTTGC (((.(((....))).)))	69.1 °C	-29.2 kcal/mol
GGGCCCTCGAAAGAGCCC (((..(((....))))))	48.1 °C	-23 kcal/mol
GCATAGCGAAAGCAGTGC (((..((....))..)))	53.7 °C	-17 kcal/mol
CGACCCGGAAACGGATCG (((.(((....))).)))	48.8 °C	-33.4 kcal/mol
GTGCAGGGAAACTTGCGC (.(((.(....).))).)	42 °C	-31.2 kcal/mol
GCGTCGCGAAAGCCGCGC (((..((....))..)))	66 °C	-29.7 kcal/mol
CGCTTACGGAAACGTGCG (((..(((....))))))	42.7 °C	-24.4 kcal/mol
GGGATAACGAAAGTTCCC (((..(((....))))))	42.4 °C	-26.7 kcal/mol
GGGTTCGGAAACGAACTC (.(((((....))))).)	53.8 °C	-23.3 kcal/mol
GACACCGAAAGGTAGGTC ((((((....)))..)))	38.7 °C	-20.2 kcal/mol
GCGACGGTTCGC ((((....))))	49.1 °C	-20.1 kcal/mol
GCTTCTGGAAACGGAAGC (((((.(....).)))))	51.6 °C	-46.4 kcal/mol
GTCCAAGGAAACCTGGAC (((((.(....).)))))	46.8 °C	-27.7 kcal/mol
GCTAAGCGAAAGCTATGC ((..(((....)))..))	43.5 °C	-20.4 kcal/mol
GACAGTGCGAAAGCAGTC (((..(((....))))))	40.5 °C	-13.3 kcal/mol
GGAGCCGGAAACGGTTCC (((.(((....))).)))	58.5 °C	-45.1 kcal/mol
GATCGGCACACCGATC ((((((....))))))	59 °C	-39.6 kcal/mol
GTTCATCGAAAGATAAC (((.(((....))))))	32.3 °C	-12.4 kcal/mol
GCCCGGCGAAAGCTGTGC ((.(.((....)).).))	40.9 °C	-19.7 kcal/mol
GCATGCCGAAAGGCCTGC (((.(((....))).)))	55.9 °C	-31.6 kcal/mol
GATAGACGAAAGTCAATC (((.(((....))).)))	41.2 °C	-22.5 kcal/mol
GAAAGCCCGAAAGGGTTC (((..(((....))))))	27.9 °C	-10.6 kcal/mol
GGGTGAACGAAAGTTCCC (((..(((....))))))	50.1 °C	-14.9 kcal/mol

— the array DNA melting data of Ke et al. (doi:10.1101/2024.01.08.574731)
